HCV NS3 hel inh – inhibitors of Hepatitis C virus NS3 helicase | 290,000 compounds, 0.56% hits | NS3 helicase DNA unwinding, Cy5 molecular beacon fluorescence | AID 1800 | inhibition, % at 10.9 µM;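 active means inhibition above the mean of all tested compounds plus 3 SD, set per campaign, cut at about 35% in these data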;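 further: 0% = DMSO wells and 100% = thioflavine S control wells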
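Compound dosing – single dose, 10.9 µM nominal final, DMSO 0.8% final · System – NS3 helicase fragment of HCV · Buffer or medium – MOPS pH 6.5, MgCl2, DTT, Tween20, BSA · Signal – Cy5 beacon fluorescence read at start and 1 h · Also added – annealed dual-labelled DNA beacon duplex, ATP-started · Schedule – 1 h at 25 °C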
FGF22 binding – FGF22 (human) thermal shift binding. activity (Tm shift, normalised), % at 9.99 µM. Q9HCT0. AID 651658. recombinant FGF22 thermal shift, SYPRO orange fluorescence; percent of sucrose octasulfate shift, DMSO zero. 340,000 compounds, 1.5% hits;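 active means mean Tm shift, scaled 0 neutral to 100 positive control, at about 1.3% or above, every replicate too, limit read from the data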
Target sequence (Q9HCT0 whole entry, looked up): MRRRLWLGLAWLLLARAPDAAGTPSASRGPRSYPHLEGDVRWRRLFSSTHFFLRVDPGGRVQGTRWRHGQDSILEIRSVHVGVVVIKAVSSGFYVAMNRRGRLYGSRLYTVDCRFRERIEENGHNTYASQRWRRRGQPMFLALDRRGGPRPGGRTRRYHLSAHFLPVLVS
ZTA DNA inh – blocks Epstein-Barr virus ZTA, an EBNA-1 counter-screen; ZTA-DNA binding, fluorescence polarization; inhibition, % at 11 µM; 320,000 compounds, 0.15% hits; P03206; in the data active means inhibition above about 33%
Target sequence (P03206 whole entry, looked up): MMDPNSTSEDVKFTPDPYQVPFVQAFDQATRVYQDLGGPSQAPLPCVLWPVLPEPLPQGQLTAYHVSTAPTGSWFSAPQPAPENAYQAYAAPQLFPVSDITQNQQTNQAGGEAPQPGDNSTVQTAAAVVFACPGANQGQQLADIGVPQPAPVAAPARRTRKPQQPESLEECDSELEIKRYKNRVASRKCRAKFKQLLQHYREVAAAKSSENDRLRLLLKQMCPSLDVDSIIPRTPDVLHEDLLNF
FID counter – fluorescent intercalator displacement, NS3 helicase counter-screen; DNA fluorescent intercalator displacement, fluorescence; inhibition, % at 7.9 µM; 290,000 compounds, 0.17% hits; AID 1845; in the data active means inhibition above about 37%;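 further: 0% = vehicle and 100% = reference compound; higher means more ethidium bromide displaced from hairpin DNA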
EBNA-1 inhibitor – blocks EBNA-1 binding to DNA; EBNA-1 DNA binding, fluorescence polarization; inhibition, % at 14.8 µM; 300,000 compounds, 0.34% hits; AID 1950; in the data active means inhibition above about 28%
NR3A LBD binder – modulators (binders) of human NR3A ligand-binding domain | Tm shift relative to glycine control, % at 25 µM | NR3A LBD differential scanning fluorimetry, Tm shift; 0% = protein alone, 100% = glycine-bound protein | 340,000 compounds, 2.5% hits | AID 1259313;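 active means melting temperature shift of at least 10% of the positive control shift, at one fixed dose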
* = called active by the depositor; x = not tested or not shown. Shown are actives, neighbours in structure and some others; about 3.6% of the full set was active somewhere.

SMILES	HCV NS3 hel inh	FGF22 binding	ZTA DNA inh	FID counter	EBNA-1 inhibitor	NR3A LBD binder
Brc1ccc(-c2csc(-c3c[nH]c4ccccc34)n2)cc1	2	x	15	7	11	47*
Cc1ccc(-c2c(C(=O)N/N=C/c3cccc(Cl)c3)nnn2-c2nonc2N)cc1	8	0	-2	-7	6	15*
CS(=O)(=O)N1C[C@@H](O)COC[C@H]2O[C@@H](CC(=O)NCc3ccccc3)CC[C@@H]21	x	0	x	x	x	x
Cc1c(Cl)cccc1N(Cc1ccc(C(=O)O)cc1)S(=O)(=O)c1ccccc1	12	x	2	-37	2	13*
CC(=O)c1ccc(NC(=O)c2cccc(N3C(=O)c4ccccc4C3=O)c2)cc1	-30	x	-1	-22	4	-1
C[C@@H]1CN([C@H](C)CO)C(=O)c2cccc(NC(=O)C3CCOCC3)c2O[C@H]1CN(C)Cc1ccc(Oc2ccccc2)cc1	x	-1	x	x	x	x
O=C(N/N=C/c1c[nH]c2ccccc12)c1ccn[nH]1	1	0	-3	4	-2	11*
O=C(NC(=S)NCc1ccc(Cl)cc1)c1ccco1	x	0	x	x	x	-2
CC(CNC(=S)Nc1cc(F)cc(F)c1)CSc1ccc(Cl)cc1 (stereo not given)	6	0	19	-10	-14	10*
O=C(C[C@H]1CC[C@@H]2[C@H](COC[C@H](O)CN2C(=O)Nc2ccccc2)O1)NC1Cc2ccccc2C1	x	0	x	x	x	x
Cc1ccc(NC(=S)NCCSc2ccc(Cl)cc2)cc1	-12	1	-14	-1	-11	18*
Cc1cc(N2CCCC2)nc2ccc(NC(=S)NCCCN3CCC(C)CC3)cc12	10	0	-15	47*	-8	2
COC(=O)c1cc(NC(=O)/C=C/c2ccccc2)ccc1O	-3	43*	6	-2	-1	x
CCCCCCn1c(N2CCN(c3cccc(Cl)c3)CC2)nc2c1c(=O)[nH]c(=O)n2C	-3	x	1	-5	-10	14*
Cc1ccccc1CN(C)CC(=O)Nc1ccccc1Oc1ccccc1	-11	0	9	-5	4	14*
O=C(Cc1csc(NC(=O)Nc2ccc(Cl)cc2)n1)NC1CCCC1	x	0	-6	x	-4	13*
O=C(COc1ccc(Cl)cc1)NCc1nnc(SCC(=O)N2CCCC2)o1	-12	43*	8	-16	-4	-1
Cc1ccc(CNCC(=O)Nc2ccc(C)cc2Br)cc1	-5	44*	10	-7	3	1
COC(=O)C1=C(C)N(Cc2ccccc2)C(=NCc2ccccc2)N[C@H]1c1cccc(F)c1	-144	45*	-11	30	1	-3
COc1ccc(S(=O)(=O)N(C)C[C@@H]2OCCCC[C@@H](C)Oc3ccc(NC(=O)c4ccccc4)cc3C(=O)N([C@H](C)CO)C[C@H]2C)cc1	x	1	x	x	x	x
N#Cc1c(SCC(=O)Nc2nc3ccc(Br)cc3s2)sc2c(O)cc(=O)[nH]c12	-2	0	8	11	19	18*
COCCNC(=O)C[C@@H]1C=C[C@H](NS(=O)(=O)c2ccc(C)cc2)[C@@H](CO)O1	x	0	x	x	x	x
C=CCN(Cc1nc(-c2ccccc2)no1)C(=O)c1ccoc1C	1	0	3	-40	5	14*
CCCn1c(SCC(=O)Nc2cc(C)on2)n[nH]c1=O	x	0	x	x	x	8
Cc1ccc(-n2c(=O)c3sccc3n(Cc3cc(=O)n4cc(Cl)ccc4n3)c2=O)cc1F	8	x	2	0	-1	15*
SMILES	HCV NS3 hel inh	FGF22 binding	ZTA DNA inh	FID counter	EBNA-1 inhibitor	NR3A LBD binder
CN(C)C(=O)[C@@H]1[C@@H](CO)[C@@H]2Cn3c(ccc(-c4cccnc4)c3=O)[C@H]1N2C(=O)NC1CCCC1	x	0	x	x	x	x
C[C@@H]1CN([C@H](C)CO)C(=O)Cc2cc(NC(=O)CCC(F)(F)F)ccc2O[C@H]1CN(C)S(=O)(=O)c1ccc(F)cc1	x	0	x	x	x	x
COc1ccc(S(=O)(=O)N(C)C[C@@H]2Oc3ccc(NC(=O)Cc4ccccc4)cc3CC(=O)N([C@H](C)CO)C[C@H]2C)cc1	x	0	x	x	x	x
C[C@@H]1CN([C@H](C)CO)C(=O)Cc2cc(NC(=O)C3CC3)ccc2O[C@@H]1CN(C)S(C)(=O)=O	x	0	x	x	x	x
CCN(CC)S(=O)(=O)c1ccc(N2CCCC2)c(NS(=O)(=O)c2ccccc2)c1	-2	x	-22	-19	-9	16*
O=C(Cc1ccc2c(c1)OCCO2)c1c(O)cc(O)cc1O	25	0	-14	-8	-9	3
COc1ccccc1-c1ccc2c(c1)[C@H]1[C@H](CCN1S(=O)(=O)c1cn(C)cn1)[C@@H](CO)N2	x	0	x	x	x	x
CCCn1c(SCC(=O)Nc2cc(C)on2)nc2c1c(=O)n(C)c(=O)n2C	-1	x	6	6	2	1
Cc1nnc(SCC(=O)Nc2ccc(-c3nc4ccccc4s3)cc2)s1	-6	1	7	-1	-9	30*
Fc1c(F)c(F)c(N/N=C/c2c[nH]c3ccccc23)c(F)c1F	13	x	1	3	0	76*
C=C1c2ccccc2O[C@H](C(=O)OCC)[C@H]1OC	x	0	x	x	x	0
COc1ccc(C(=O)NCC2CCCO2)cc1 (stereo not given)	-16	x	-14	5	-3	12*

High-throughput results (PubChem)
